# The source made the active and inactive calls. The rule behind the calls is not given here.
# Experiments:
# [1] = tested on: Enterococcus faecium; assay: Antibacterial activity against Enterococcus faecium NR-31914 incubated for 18 to 20 hrs under aerobic condition by CLSI protocol based broth microdilution assay; format: functional; conditions: time hrs 18-20
# In short: (§1)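 Broth microdilution per CLSI. Strains grown aerobically overnight on trypticase soy agar at 37 °C. Inoculum set to 0.5 McFarland, diluted in trypticase soy broth to about 5 × 10⁵ CFU/mL. Agents serially diluted, plates incubated aerobically at 37 °C for 18–20 h. MIC is the lowest concentration with no visible growth. Compound stocks 10 mg/mL in DMSO.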
# [2] = tested on: Enterococcus faecium; assay: Antibacterial activity against Enterococcus faecium NR-31971 incubated for 18 to 20 hrs under aerobic condition by CLSI protocol based broth microdilution assay; format: functional; conditions: time hrs 18-20; in short: as §1
# [3] = tested on: Enterococcus faecium; assay: Antibacterial activity against Enterococcus faecium NR-31916 incubated for 18 to 20 hrs under aerobic condition by CLSI protocol based broth microdilution assay; format: functional; conditions: time hrs 18-20; in short: as §1
# [4] = tested on: Enterococcus faecium; assay: Antibacterial activity against Enterococcus faecium NR-28978 incubated for 18 to 20 hrs under aerobic condition by CLSI protocol based broth microdilution assay; format: functional; conditions: time hrs 18-20; in short: as §1
# [5] = tested on: Enterococcus faecium; assay: Antibacterial activity against Enterococcus faecium NR-31972 incubated for 18 to 20 hrs under aerobic condition by CLSI protocol based broth microdilution assay; format: functional; conditions: time hrs 18-20; in short: as §1
# [6] = tested on: Enterococcus faecalis; assay: Antibacterial activity against Enterococcus faecalis HM-335 incubated for 18 to 20 hrs under aerobic condition by CLSI protocol based broth microdilution assay; format: functional; conditions: time hrs 18-20; in short: as §1
# [7] = tested on: Enterococcus faecium; assay: Antibacterial activity against Enterococcus faecium NR-32052 incubated for 18 to 20 hrs under aerobic condition by CLSI protocol based broth microdilution assay; format: functional; conditions: time hrs 18-20; in short: as §1
# [8] = tested on: Enterococcus faecium; assay: Antibacterial activity against Enterococcus faecium HM968 incubated for 18 to 20 hrs under aerobic condition by CLSI protocol based broth microdilution assay; format: functional; conditions: time hrs 18-20; in short: as §1
# [9] = tested on: Enterococcus faecium; assay: Antibacterial activity against Enterococcus faecium NR-31903 incubated for 18 to 20 hrs under aerobic condition by CLSI protocol based broth microdilution assay; format: functional; conditions: time hrs 18-20; in short: as §1
# [10] = tested on: Enterococcus faecium; assay: Antibacterial activity against Enterococcus faecium NR-32065 incubated for 18 to 20 hrs under aerobic condition by CLSI protocol based broth microdilution assay; format: functional; conditions: time hrs 18-20; in short: as §1
# [11] = tested on: Caco-2; assay: Cytotoxicity against human Caco2 cells at 128 ug/ml incubated for 2 hrs by MTS assay; format: cell-based; conditions: caco-2, 2 h, dose 128 µg/ml
# In short: (§2)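 Caco-2 cells maintained in DMEM with 10% FBS, non-essential amino acids and penicillin-streptomycin at 37 °C, 5% CO₂. Compound exposure for 2 h in serum-free medium at several concentrations; DMSO-matched controls. Viability expressed relative to DMSO controls (mean ± SD), and CC₅₀ derived.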
# [12] = tested on: Enterococcus faecalis; assay: Antibacterial activity against Enterococcus faecalis NR-31975 incubated for 18 to 20 hrs under aerobic condition by CLSI protocol based broth microdilution assay; format: functional, organism-based; conditions: time hrs 18-20; in short: as §1
# [13] = tested on: Enterococcus faecalis; assay: Antibacterial activity against Enterococcus faecalis HM-334 incubated for 18 to 20 hrs under aerobic condition by CLSI protocol based broth microdilution assay; format: functional; conditions: time hrs 18-20; in short: as §1
# [14] = Cytotoxicity against human Caco2 cells incubated for 2 hrs by MTS assay; format: cell-based; conditions: Caco-2 cells; in short: as §2
# [15] = tested on: Enterococcus faecalis; assay: Antibacterial activity against Enterococcus faecalis NR-31970 incubated for 18 to 20 hrs under aerobic condition by CLSI protocol based broth microdilution assay; format: functional, organism-based; conditions: time hrs 18-20; in short: as §1
# [16] = tested on: Enterococcus faecium; assay: Antibacterial activity against Enterococcus faecium HM965 incubated for 18 to 20 hrs under aerobic condition by CLSI protocol based broth microdilution assay; format: functional; conditions: time hrs 18-20; in short: as §1
# [17] = tested on: Enterococcus faecium; assay: Inhibition of carbonic anhydrase in Enterococcus faecium ATCC 700221 assessed as antibacterial activity incubated for 18 to 20 hrs in presence of 5% CO2 by CLSI protocol based broth microdilution assay; conditions: time hrs 18-20
# In short: (§3)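 CLSI broth microdilution: inoculum about 5 × 10⁵ CFU/mL in trypticase soy broth with serial dilutions of agents. Paired plates incubated at 37 °C for 18–20 h, one set in ambient air ("normal"), the other under 5% CO₂. MIC is the lowest concentration completely inhibiting visible growth.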
# [18] = tested on: Enterococcus faecium; assay: Inhibition of carbonic anhydrase in Enterococcus faecium ATCC 700221 assessed as antibacterial activity incubated for 18 to 20 hrs in presence of ambient air by CLSI protocol based broth microdilution assay; conditions: time hrs 18-20; in short: as §3
Structure (SMILES),MIC [1] [µg/mL],MIC [2] [µg/mL],MIC [3] [µg/mL],MIC [4] [µg/mL],MIC [5] [µg/mL],MIC [6] [µg/mL],MIC [7] [µg/mL],MIC [8] [µg/mL],MIC [9] [µg/mL],MIC [10] [µg/mL],Activity [11],Activity [12],MIC [13] [µg/mL],CC50 at 2 h [14] [µg/mL],Activity [15],MIC [16] [µg/mL],inhibition [17],inhibition [18]
CN[C@H](CC(C)C)C(=O)N[C@H]1C(=O)N[C@@H](CC(N)=O)C(=O)N[C@H]2C(=O)N[C@H]3C(=O)N[C@H](C(=O)N[C@H](C(=O)O)c4cc(O)cc(O)c4-c4cc3ccc4O)[C@H](O)c3ccc(c(Cl)c3)Oc3cc2cc(c3O[C@@H]2O[C@H](CO)[C@@H](O)[C@H](O)[C@H]2O[C@H]2C[C@](C)(N)[C@H](O)[C@H](C)O2)Oc2ccc(cc2Cl)[C@H]1O [VANCOMYCIN],64,64,> 64,32,> 64,> 64,64,64,> 64,64,,,,,,,,
NS(=O)(=O)c1nnc(NC(=O)C2CCCCC2)s1,0.5,0.5,0.25,0.5,0.25,0.5,0.5,0.5,0.5,0.5,Non-Toxic,Active,0.25,> 128,Active,0.25,,
NS(=O)(=O)c1nnc(NC(=O)CC2CCC2)s1,,,,,,,,,,,,,,,,0.25,,
CC(=O)Nc1ccc(S(N)(=O)=O)cc1,,,,,,,,,,,,,,,,> 64,,
CC(C)(C)C(=O)Nc1nnc(S(N)(=O)=O)s1,0.5,0.5,0.5,0.25,1,0.5,0.5,0.5,0.5,0.25,Non-Toxic,Active,0.5,> 128,Active,0.25,,
CC(C)(C)CC(=O)Nc1nnc(S(N)(=O)=O)s1,0.007,0.06,0.03,0.03,0.015,0.03,0.015,0.015,0.015,0.007,Non-Toxic,Active,0.03,> 128,Active,0.015,inactive,Active
CC(C)CC(=O)Nc1nnc(S(N)(=O)=O)s1,0.25,0.5,0.125,0.25,0.5,0.125,0.125,0.125,0.125,0.25,Non-Toxic,Active,0.5,> 128,Active,0.125,,
NS(=O)(=O)c1nnc(NC(=O)CC2CCCC2)s1,0.125,0.06,0.015,0.125,0.03,0.03,0.06,0.06,0.125,0.015,Non-Toxic,Active,0.03,> 128,Active,0.06,inactive,Active

# — ChEMBL document CHEMBL4725360, “Optimization of Acetazolamide-Based Scaffold as Potent Inhibitors of Vancomycin-Resistant Enterococcus” (J Med Chem, 2020)
